Tests used:
Rattus norvegicus [1] = species on record: Rattus norvegicus; test: Ability to inhibit N-formyl-methionyl-leucyl-phenylalanine (fMLP)-stimulated release of myeloperoxidase (MPO) from rat polymorphonuclear leukocytes (PMN).; type: functional
Method in brief: (§1)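 Peritoneal PMN were taken from Harlan Sprague-Dawley rats (150-250 g), with >90% viability by trypan blue and >90% PMN by Wright-Giemsa stain. Cells in suspension (2 × 10^7 cells/mL) were stimulated with 0.1 μM fMLP for 30 min at 37 °C in the presence of test agent. MPO in the supernatant was measured by MPO-catalyzed oxidation of o-dianisidine.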

Rattus norvegicus [2] = species on record: Rattus norvegicus; test: Tested for ability at 50 uM to inhibit N-formyl-methionyl-leucyl-phenylalanine (fMLP) stimulated release of Myeloperoxidase (MPO) from rat polymorphonuclear leukocytes (PMN); type: functional; method in brief: as §1

SMILES: O=C(/C=C/c1ccncc1)c1ccco1
- IC50 (Rattus norvegicus [1]): 50 µM

SMILES: COc1cc(C(=O)/C=C(\C)c2ccncc2)cc(OC)c1OC
- IC50 (Rattus norvegicus [1]): > 100 µM

SMILES: N#Cc1cccc(C(=O)/C=C/c2ccncc2)c1
- IC50 (Rattus norvegicus [1]): 85 µM

SMILES: O=C(/C=C/c1ccncc1)c1ccc(C(F)(F)F)cc1
- IC50 (Rattus norvegicus [1]): 204 µM

SMILES: COc1cc(C(O)/C=C/c2ccncc2)cc(OC)c1OC (stereo not drawn)
- IC50 (Rattus norvegicus [1]): > 100 µM

SMILES: N#Cc1ccc(C(=O)/C=C/c2ccncc2)cc1
- IC50 (Rattus norvegicus [1]): 123 µM

SMILES: CSc1ccc(C(=O)/C=C/c2ccncc2)cc1
- IC50 (Rattus norvegicus [1]): 33 µM

SMILES: O=C(/C=C/c1ccncc1)c1ccccc1
- IC50 (Rattus norvegicus [1]): 49 µM

SMILES: O=C(/C=C/c1ccncc1)c1cccc(C(F)(F)F)c1
- IC50 (Rattus norvegicus [1]): 41 µM

SMILES: COc1cc(C(=O)/C=C/c2ccncc2)cc(OC)c1OC
- IC50 (Rattus norvegicus [1]): 7 µM

SMILES: COc1cc(C(=O)/C=C/c2cccnc2)cc(OC)c1OC
- IC50 (Rattus norvegicus [1]): 30 µM

SMILES: CO/N=C(\C=C\c1ccncc1)c1cc(OC)c(OC)c(OC)c1
- IC50 (Rattus norvegicus [1]): > 100 µM

SMILES: COc1cc(C(=O)/C(C)=C/c2ccncc2)cc(OC)c1OC
- IC50 (Rattus norvegicus [1]): > 100 µM

SMILES: CN(C)c1ccc(C(=O)/C=C/c2ccncc2)cc1
- IC50 (Rattus norvegicus [1]): 11 µM

SMILES: O=c1cc(-c2cccnc2)oc2ccccc12
- IC50 (Rattus norvegicus [1]): > 100 µM

SMILES: COc1cc(C(=O)CCc2ccncc2)cc(OC)c1OC
- IC50 (Rattus norvegicus [1]): > 100 µM

SMILES: O=C(c1ccccc1)c1ccc2ncccc2c1
- IC50 (Rattus norvegicus [1]): > 100 µM

SMILES: O=C1c2ccccc2-c2cccc(-c3cccnc3)c21
- IC50 (Rattus norvegicus [1]): > 100 µM

SMILES: O=C(c1ccccc1)c1ccccc1-c1cccnc1
- IC50 (Rattus norvegicus [1]): > 100 µM

SMILES: COc1cc(/C=C\C(=O)c2ccncc2)cc(OC)c1OC
- inhibition at 50 µM (Rattus norvegicus [2]): 28%

SMILES: O=C(/C=C/c1ccncc1)c1cccs1
- IC50 (Rattus norvegicus [1]): 30 µM

SMILES: O=C(c1ccccc1)c1cccc(-c2cccnc2)c1
- IC50 (Rattus norvegicus [1]): > 100 µM

SMILES: O=C1c2ccccc2-c2ccc(-c3cccnc3)cc21
- IC50 (Rattus norvegicus [1]): > 100 µM

SMILES: O=C(/C=C/c1ccncc1)c1cccc(Cl)c1
- IC50 (Rattus norvegicus [1]): 69 µM

SMILES: CN(C)c1cccc(C(=O)/C=C/c2ccncc2)c1
- IC50 (Rattus norvegicus [1]): 19 µM

SMILES: Cc1cccc(C(=O)/C=C/c2ccncc2)c1
- IC50 (Rattus norvegicus [1]): 39 µM

SMILES: CC(C)(C)c1ccc(C(=O)/C=C/c2ccncc2)cc1
- IC50 (Rattus norvegicus [1]): 47 µM

SMILES: O=C(/C=C/c1ccncc1)c1ccc(Cl)cc1
- IC50 (Rattus norvegicus [1]): 60 µM

SMILES: O=C(c1ccccc1)c1ccc(-c2cccnc2)cc1
- IC50 (Rattus norvegicus [1]): > 100 µM

SMILES: COc1cc(C(=O)/C=C/c2ccccn2)cc(OC)c1OC
- IC50 (Rattus norvegicus [1]): 18 µM

SMILES: C(=C\c1noc2ccccc12)/c1ccncc1
- IC50 (Rattus norvegicus [1]): > 100 µM

SMILES: COc1cc(C(=O)/C=C/c2cc[n+](C)cc2)cc(OC)c1OC
- IC50 (Rattus norvegicus [1]): > 50 µM

SMILES: O=C(C#Cc1ccncc1)c1ccccc1
- IC50 (Rattus norvegicus [1]): 16 µM

From ChEMBL document CHEMBL1127292, “Inhibition of myeloperoxidase release from rat polymorphonuclear leukocytes by a series of azachalcone derivatives” (J Med Chem, 1994)
